Reference: PubChem BioAssay AID588798 (Johns Hopkins Ion Channel Center, 2011)
Activity calls are given as the source filed them.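 Rule for the calls: active = peak inhibition of the KCNQ2 potassium channel above 30% at some tested dose, plus a fitted dose response curve; inactive = no inhibition at any dose, or no curve.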

Molecular target: Potassium voltage-gated channel subfamily KQT member 2 (Rattus norvegicus) (UniProt O88943)
Test: KCNQ2 potassium flux blockade – cell-based, FluxOR thallium flux, CRC set 3, selectivity assay for KCNK9 inhibitor project, SAR follow-up (AID 588798)
Conditions: KCNQ2-expressing cells, FluxOR thallium flux fluorescence; for thallium flux ratio, lower = inhibition: at 30 µM (top of the series)
How it was run: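 Test system: KCNQ2-expressing CHO cells; Dosing: compound concentration-response series; Times: dye loading 90 min, compound pre-incubation 20 min, both room temperature; Signal: FluxOR thallium-sensitive dye, kinetic fluorescence reading; Read-out: normalised fluorescence change ratio and IC50; Repeats: duplicate or more.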

Chain of Potassium voltage-gated channel subfamily KQT member 2 (Rattus norvegicus) (O88943 whole entry, looked up): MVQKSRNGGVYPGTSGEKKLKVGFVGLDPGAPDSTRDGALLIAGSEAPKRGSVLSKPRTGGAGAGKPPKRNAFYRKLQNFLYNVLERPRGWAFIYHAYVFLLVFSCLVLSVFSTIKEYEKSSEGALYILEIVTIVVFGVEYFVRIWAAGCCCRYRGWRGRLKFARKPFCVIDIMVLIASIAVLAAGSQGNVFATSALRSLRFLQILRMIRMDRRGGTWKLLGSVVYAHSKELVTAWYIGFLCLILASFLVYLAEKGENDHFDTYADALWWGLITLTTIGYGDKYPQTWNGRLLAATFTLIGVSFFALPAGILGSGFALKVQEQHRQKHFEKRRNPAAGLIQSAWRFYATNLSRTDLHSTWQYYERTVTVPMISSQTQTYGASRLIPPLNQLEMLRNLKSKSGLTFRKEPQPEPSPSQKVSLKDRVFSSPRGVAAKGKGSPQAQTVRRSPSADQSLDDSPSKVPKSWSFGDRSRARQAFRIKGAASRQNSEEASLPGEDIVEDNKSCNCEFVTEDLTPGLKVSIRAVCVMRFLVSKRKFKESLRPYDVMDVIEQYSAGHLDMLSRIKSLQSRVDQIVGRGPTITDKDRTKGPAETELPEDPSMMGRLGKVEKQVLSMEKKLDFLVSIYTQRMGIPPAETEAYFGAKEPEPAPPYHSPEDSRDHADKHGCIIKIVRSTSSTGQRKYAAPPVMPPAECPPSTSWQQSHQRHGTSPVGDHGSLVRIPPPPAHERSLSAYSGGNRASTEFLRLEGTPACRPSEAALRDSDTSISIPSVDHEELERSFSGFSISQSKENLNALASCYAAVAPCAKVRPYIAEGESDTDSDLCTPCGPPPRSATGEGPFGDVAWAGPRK

Row | thallium flux ratio, lower = inhibition | IC50 [µM] | SMILES
1 | inactive | – | CSc1nnc(-c2ccco2)n1C(C)C1CC2CCC1C2 (stereo not drawn)
2 | – | 18 | CC(C1CC2CCC1C2)n1c(SCc2ccccc2)nnc1-c1ccco1 (stereo not drawn)
3 | inactive | – | CC(C1CC2CCC1C2)n1c(-c2ccc(N(C)C)cc2)n[nH]c1=S (stereo not drawn)
4 | inactive | – | CC(C1CC2CCC1C2)n1c(-c2ccccn2)n[nH]c1=S (stereo not drawn)
5 | inactive | – | CC(C1C2CCC1CC2)n1c(-c2ccco2)n[nH]c1=S (stereo not drawn)
6 | inactive | – | CC(C1CC2CCC1C2)n1c(-c2ccncc2)n[nH]c1=S (stereo not drawn)
7 | inactive | – | CC(C1CC2CCC1C2)n1c(-c2cccc(N(C)C)c2)n[nH]c1=S (stereo not drawn)
8 | inactive | – | CC(C)c1ccccc1C(=O)Nc1cccc(NC(=O)c2ccccc2OC(F)(F)F)c1
9 | inactive | – | CC(C1CCCCC1)n1c(-c2ccco2)n[nH]c1=S (stereo not drawn)
10 | inactive | – | CC(C1CC2CCC1C2)n1c(-c2cccnc2)n[nH]c1=S (stereo not drawn)
11 | inactive | – | CC(NC(=O)c1ccco1)C1CC2CCC1C2 (stereo not drawn)
12 | inactive | – | CC(c1cccc2ccccc12)n1c(-c2ccco2)n[nH]c1=S (stereo not drawn)
13 | inactive | – | CC(C1CC2CCC1C2)n1c(SCC(=O)c2ccccc2)nnc1-c1ccco1 (stereo not drawn)
14 | inactive | – | S=c1[nH]nc(-c2ccco2)n1C1CC2CCC1C2 (stereo not drawn)
15 | inactive | – | C[C@H](C1CCCCC1)n1c(-c2ccco2)n[nH]c1=S
16 | inactive | – | C[C@@H](C1CCCCC1)n1c(-c2ccco2)n[nH]c1=S
17 | inactive | – | COc1ccc(C(=O)CSc2nnc(-c3ccco3)n2C(C)C2CC3CCC2C3)cc1 (stereo not drawn)
18 | inactive | – | COc1cccc(C(=O)CSc2nnc(-c3ccco3)n2C(C)C2CC3CCC2C3)c1 (stereo not drawn)
19 | inactive | – | COc1ccccc1C(=O)Nc1cc(NC(=O)c2ccccc2C(C)C)ccc1F
20 | inactive | – | S=c1[nH]nc(-c2ccco2)n1CC1CC2CCC1C2 (stereo not drawn)
21 | inactive | – | COc1ccccc1C(=O)Nc1cccc(NC(=O)c2cccc3ccccc23)c1
22 | inactive | – | COc1ccc(C(=O)CSc2nnc(-c3ccco3)n2C(C)C2CC3CCC2C3)cc1OC (stereo not drawn)

Row | thallium flux ratio, lower = inhibition | IC50 [µM] | SMILES
23 | inactive | – | CC(C1CC2CCC1C2)n1c(SCC#N)nnc1-c1cccs1 (stereo not drawn)
24 | inactive | – | CC(C1CC2CCC1C2)n1cnnc1-c1ccco1 (stereo not drawn)
25 | inactive | – | CC(C1CC2CCC1C2)N(C)C(=O)c1ccco1 (stereo not drawn)
26 | inactive | – | CC(C1CC2CCC1C2)n1c(-c2ccco2)nnc1C(F)(F)F (stereo not drawn)
27 | inactive | – | CC(C)Oc1ccccc1C(=O)Nc1cccc(NC(=O)c2ccccc2OC(F)(F)F)c1
28 | inactive | – | CC(C1CC2CCC1C2)n1c(-c2cccs2)n[nH]c1=S (stereo not drawn)
29 | inactive | – | CC(C1CC2CCC1C2)n1c(-c2ccccc2F)n[nH]c1=S (stereo not drawn)
30 | inactive | – | CC(C1CC2CCC1C2)n1c(-c2ccco2)n[nH]c1=S (stereo not drawn)
31 | inactive | – | COc1cc(OC)cc(-c2n[nH]c(=S)n2C(C)C2CC3CCC2C3)c1 (stereo not drawn)
32 | inactive | – | CC(CCC1CCCC1)n1c(-c2ccco2)n[nH]c1=S (stereo not drawn)
33 | inactive | – | CC(CC1CC2CCC1C2)n1c(-c2ccco2)n[nH]c1=S (stereo not drawn)
34 | inactive | – | CC(C1CC2CCC1C2)n1c(SC(F)F)nnc1-c1ccco1 (stereo not drawn)
35 | inactive | – | COc1ccc(CCSc2nnc(-c3ccco3)n2C(C)C2CC3CCC2C3)cc1OC (stereo not drawn)
36 | inactive | – | COc1cccc(-c2n[nH]c(=S)n2C(C)C2CC3CCC2C3)c1OC (stereo not drawn)
37 | inactive | – | CC(C1CC2CCC1C2)n1c(SCC(=O)c2ccc3c(c2)OCO3)nnc1-c1ccco1 (stereo not drawn)
38 | inactive | – | CC(C1CC2CCC1C2)n1c(SCC(=O)c2ccc(Cl)c(Cl)c2)nnc1-c1ccco1 (stereo not drawn)
39 | inactive | – | CC(C1CC2CCC1C2)n1c(-c2cccc(F)c2)n[nH]c1=S (stereo not drawn)
40 | inactive | – | CC(C1CC2CCC1C2)n1c(-c2ccco2)n[nH]c1=O (stereo not drawn)
41 | inactive | – | COc1cccc(Cc2n[nH]c(=S)n2C(C)C2CC3CCC2C3)c1 (stereo not drawn)
42 | inactive | – | COc1cccc(-c2nnc(S(C)(=O)=O)n2C(C)C2CC3CCC2C3)c1 (stereo not drawn)
43 | inactive | – | CC(C1CC2CCC1C2)n1c(-c2cccn2C)n[nH]c1=S (stereo not drawn)
